Experimental data published in ChEMBL document CHEMBL3286131, “Design, synthesis and systematic evaluation of cytotoxic 3-heteroarylisoquinolinamines as topoisomerases inhibitors” (Eur J Med Chem, 2014).
“And” between values parts separate entries of the source, which are not always exact repeats. Equal values may be shown once.

What was measured:
[1] = target: DNA topoisomerase 2-alpha (Homo sapiens) (UniProt P11388); experiment: Inhibition of human DNA topoisomerase-2a-mediated relaxation of supercoiled DNA pBR322 at 100 uM after 4 hrs using ethidium bromide staining by agarose gel electrophoresis analysis
DNA topoisomerase 2-alpha (Homo sapiens), sequence (P11388 whole entry): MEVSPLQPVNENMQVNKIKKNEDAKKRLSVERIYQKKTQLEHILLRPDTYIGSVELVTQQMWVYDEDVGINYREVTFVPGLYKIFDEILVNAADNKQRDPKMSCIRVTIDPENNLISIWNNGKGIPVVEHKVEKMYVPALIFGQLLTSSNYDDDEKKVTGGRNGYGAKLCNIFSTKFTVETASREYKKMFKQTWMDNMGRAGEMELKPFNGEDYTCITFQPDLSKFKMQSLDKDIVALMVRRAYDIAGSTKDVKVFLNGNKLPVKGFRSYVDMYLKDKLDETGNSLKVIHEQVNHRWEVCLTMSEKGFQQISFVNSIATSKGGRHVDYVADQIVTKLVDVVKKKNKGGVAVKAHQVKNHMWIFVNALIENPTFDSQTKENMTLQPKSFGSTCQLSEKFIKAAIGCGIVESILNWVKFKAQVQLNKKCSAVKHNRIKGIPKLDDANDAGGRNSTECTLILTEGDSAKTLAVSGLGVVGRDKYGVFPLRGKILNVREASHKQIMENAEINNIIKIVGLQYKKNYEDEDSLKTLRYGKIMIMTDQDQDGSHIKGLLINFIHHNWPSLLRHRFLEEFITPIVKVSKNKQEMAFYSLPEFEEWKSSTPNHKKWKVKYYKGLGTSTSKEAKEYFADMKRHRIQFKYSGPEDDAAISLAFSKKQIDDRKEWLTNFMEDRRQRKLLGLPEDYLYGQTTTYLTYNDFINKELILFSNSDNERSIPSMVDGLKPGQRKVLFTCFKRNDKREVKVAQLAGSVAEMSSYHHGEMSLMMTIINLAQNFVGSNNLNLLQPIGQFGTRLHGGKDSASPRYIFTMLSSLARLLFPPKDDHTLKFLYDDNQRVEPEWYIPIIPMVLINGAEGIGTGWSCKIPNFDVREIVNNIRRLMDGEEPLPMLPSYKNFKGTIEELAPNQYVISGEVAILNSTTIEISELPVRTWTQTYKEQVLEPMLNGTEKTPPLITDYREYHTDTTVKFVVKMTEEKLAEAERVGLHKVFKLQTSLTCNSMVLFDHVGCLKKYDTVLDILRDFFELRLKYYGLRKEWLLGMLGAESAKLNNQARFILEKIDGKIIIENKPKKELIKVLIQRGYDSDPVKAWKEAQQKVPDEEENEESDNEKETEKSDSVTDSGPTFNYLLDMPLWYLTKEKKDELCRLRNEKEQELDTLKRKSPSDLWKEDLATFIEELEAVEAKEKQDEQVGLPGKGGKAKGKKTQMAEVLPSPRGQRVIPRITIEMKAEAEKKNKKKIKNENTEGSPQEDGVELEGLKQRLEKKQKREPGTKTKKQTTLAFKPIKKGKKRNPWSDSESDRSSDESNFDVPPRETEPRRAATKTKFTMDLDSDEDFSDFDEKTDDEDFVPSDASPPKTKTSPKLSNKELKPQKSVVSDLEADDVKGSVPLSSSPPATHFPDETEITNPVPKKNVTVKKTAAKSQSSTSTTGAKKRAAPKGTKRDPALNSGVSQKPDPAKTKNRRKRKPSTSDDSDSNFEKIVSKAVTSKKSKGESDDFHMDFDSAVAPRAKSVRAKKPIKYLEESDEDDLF
Summary of the method: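 Supercoiled pBR322 (200 ng) incubated with human topo IIα (1 unit) ± compound for 30 min at 30 °C. Buffer: 10 mM Tris-HCl pH 7.9, 50 mM NaCl, 50 mM KCl, 5 mM MgCl2, 1 mM EDTA, 1 mM ATP, BSA. Stopped with EDTA. 1% agarose gel run at 25 V for 4 h in TAE, ethidium bromide stain, supercoiled DNA quantified by UV imaging.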

[2] = target: T1, DNA topoisomerase 1 (Homo sapiens) (UniProt P11387); experiment: Inhibition of recombinant human DNA topoisomerase-1-mediated relaxation of supercoiled DNA pBR322 at 100 uM after 7 hrs using ethidium bromide staining by agarose gel electrophoresis analysis
T1 sequence (whole entry): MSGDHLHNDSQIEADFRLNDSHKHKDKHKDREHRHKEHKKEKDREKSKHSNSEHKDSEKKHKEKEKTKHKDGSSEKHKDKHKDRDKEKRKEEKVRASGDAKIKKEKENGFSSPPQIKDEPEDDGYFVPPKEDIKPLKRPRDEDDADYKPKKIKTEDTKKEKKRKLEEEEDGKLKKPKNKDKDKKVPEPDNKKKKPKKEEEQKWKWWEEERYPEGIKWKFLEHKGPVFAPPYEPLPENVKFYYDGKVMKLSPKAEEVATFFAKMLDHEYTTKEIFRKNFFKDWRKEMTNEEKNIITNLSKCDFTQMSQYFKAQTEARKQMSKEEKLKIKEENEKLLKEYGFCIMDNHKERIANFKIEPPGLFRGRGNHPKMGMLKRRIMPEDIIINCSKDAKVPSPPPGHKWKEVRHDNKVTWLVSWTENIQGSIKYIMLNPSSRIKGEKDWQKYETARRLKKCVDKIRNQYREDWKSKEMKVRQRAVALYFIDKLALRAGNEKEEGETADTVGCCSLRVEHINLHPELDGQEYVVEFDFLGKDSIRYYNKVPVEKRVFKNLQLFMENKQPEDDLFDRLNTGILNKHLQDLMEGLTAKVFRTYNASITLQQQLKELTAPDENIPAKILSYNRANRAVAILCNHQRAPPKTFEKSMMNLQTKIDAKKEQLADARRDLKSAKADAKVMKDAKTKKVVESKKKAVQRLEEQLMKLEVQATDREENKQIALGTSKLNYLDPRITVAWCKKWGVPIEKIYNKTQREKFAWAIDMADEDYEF
Summary of the method: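 pBR322 (100 ng) incubated with recombinant human topo I (0.4 units) ± compound for 30 min at 37 °C. Buffer: 10 mM Tris-HCl pH 7.9, 150 mM NaCl, 0.1% BSA, 1 mM spermidine, 5% glycerol. Quenched with sarcosyl stop solution. 1% agarose gel run at 15 V for 7 h in TAE, ethidium bromide stain, supercoiled DNA quantified under UV.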

[3] = Cytotoxicity against human MCF10A cells after 2 days; type: cell-based, MCF-10A
Summary of the method: (§1)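 Cells seeded at 2-4 × 10^4 per well in medium with 10% FBS and incubated overnight at 37 °C, 5% CO2. Graded compound concentrations added on day 2. CCK-8 reagent added on day 4 for a further 4 h, absorbance read at 450 nm. IC50 from a four-parameter logistic fit; mean ± S.D. of three experiments run in triplicate.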

[4] = tested on: T47D; experiment: Cytotoxicity against human T47D cells after 2 days; type: functional, cell-based; summary of the method: as §1
[5] = Cytotoxicity against human HCT15 cells after 2 days; type: functional, cell-based, HCT-15; summary of the method: as §1
[6] = tested on: DU-145; experiment: Cytotoxicity against human DU145 cells after 2 days; type: functional, cell-based; summary of the method: as §1

| SMILES | inhibition [1] | inhibition [2] | IC50 ([3]; Homo sapiens, MCF-10A, 48 h) | IC50 ([4]; t47d) | IC50 ([5]; hct-15) | IC50 ([3]; mcf-10a) | IC50 ([4]; Homo sapiens, T47D, 48 h) | IC50 ([6]; du-145) | IC50 ([5]; Homo sapiens, HCT-15, 48 h) | IC50 ([6]; Homo sapiens, DU-145, 48 h) |
| --- | --- | --- | --- | --- | --- | --- | --- | --- | --- | --- |
| CN1CCN(c2nc(-c3cccs3)cc3ccccc23)CC1 | 0% | 80.8% and 97.5% | – | – | – | – | – | – | – | – |
| Cc1ccc2c(N3CCOCC3)nc(-c3cccs3)cc2c1 [listing 1 of 2 here] | – | – | 48.7 µM | 7.88 µM | 7.79 µM | – | – | – | – | – |
| Cc1ccc2cc(-c3cccs3)nc(N3CCCCC3)c2c1 [listing 1 of 2 here] | – | – | – | 3.02 µM | 0.89 µM | – | – | – | – | – |
| Cc1ccc2cc(-c3cccs3)nc(N3CCN(C)CC3)c2c1 | – | – | – | – | – | 20.9 µM | 1.02 µM | 24.7 µM | 1.04 µM | – |
| CCN1CCN(c2nc(-c3cccs3)cc3ccc(C)cc23)CC1 | – | – | – | 4.15 µM | 3.63 µM | 43.1 µM | – | – | – | 29.4 µM |
| Cc1ccc2cc(-c3cccs3)nc(N3CCOCC3)c2c1 [listing 1 of 2 here] | – | – | – | 7.63 µM | 9.52 µM | 49.1 µM | – | 48.3 µM | – | – |
| CC[C@@]1(O)C(=O)OCc2c1cc1n(c2=O)Cc2cc3ccccc3nc2-1 [CAMPTOTHECIN] | – | – | 0.27 µM | – | – | – | 0.28 µM | – | 10.1 µM | 4.01 µM |
| Cc1ccc2cc(-c3cccs3)nc(N3CCOCC3)c2c1 [listing 2 of 2 here] | – | – | 35.6 µM | – | – | – | 6.38 µM | – | 7.58 µM | 47.3 µM |
| Cc1ccc2c(N3CCN(C)CC3)nc(-c3cccs3)cc2c1 | 0% | 5.1% and 11.2% | – | – | – | – | – | – | – | – |
| Cc1ccc2cc(-c3cccs3)nc(N3CCCN(C)CC3)c2c1 | 8% | 18.3% | 20.6 µM | – | – | – | 1.32 µM | – | 1.5 µM | 14.7 µM |
| Cc1ccc2c(N3CCCCC3)nc(-c3cccs3)cc2c1 | – | – | > 50 µM | 2.56 µM | 5.45 µM | – | – | – | – | > 50 µM |
| Cc1ccc2cc(-c3cccs3)nc(N3CCCCC3)c2c1 [listing 2 of 2 here] | – | – | > 50 µM | 7.38 µM | 3.74 µM | – | – | – | – | > 50 µM |
| Cc1ccc2c(N3CCOCC3)nc(-c3cccs3)cc2c1 [listing 2 of 2 here] | – | – | – | – | – | > 50 µM | 6.76 µM | – | 7.58 µM | > 50 µM |
| Cc1cccc2c(N=[N+]=[N-])nc(-c3cccs3)cc12 | 4.8% | 2.1% | > 50 µM | – | – | – | > 50 µM | – | > 50 µM | > 50 µM |
| COc1cc([C@@H]2c3cc4c(cc3[C@@H](O[C@@H]3O[C@@H]5CO[C@@H](C)O[C@H]5[C@H](O)[C@H]3O)[C@H]3COC(=O)[C@H]23)OCO4)cc(OC)c1O [ETOPOSIDE] | – | – | 12.2 µM | – | – | – | 2.57 µM | – | 9.45 µM | – |
| CCN1CCN(c2nc(-c3cccs3)cc3cc(C)ccc23)CC1 | 0% | 0% | – | – | – | – | – | – | – | – |
